Assay outcomes as filed in PubChem.
SENP7 inh – inhibitors of human SENP7 protease | recombinant SENP7, Z-RLRGG-aminoluciferin luminescence, 40 min | 330,000 tested, 1.5% active | Q9BQF6 | inhibition, % at 5 µM;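 active = inhibition above about 50% at the single test dose, limit read from the data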;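 note: plate controls were DMSO with enzyme for no effect and no enzyme buffer wells for full effect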
SENP1 inh – blocks the human SENP1 SUMO protease catalytic domain; Q9P0U3; 360,000 tested, 0.21% active; recombinant SENP1 catalytic domain, CyPet-SUMO1-YPet FRET cleavage; inhibition, % at 10 µM;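 active = inhibition at least 30% at 10 µM, raw YFP signal under a set limit, fluorescence ratio 0.5 to 1.5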;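 note: 0% = enzyme with DMSO and 100% = no enzyme wells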
Target sequence (Q9P0U3 419-644 limits assumed): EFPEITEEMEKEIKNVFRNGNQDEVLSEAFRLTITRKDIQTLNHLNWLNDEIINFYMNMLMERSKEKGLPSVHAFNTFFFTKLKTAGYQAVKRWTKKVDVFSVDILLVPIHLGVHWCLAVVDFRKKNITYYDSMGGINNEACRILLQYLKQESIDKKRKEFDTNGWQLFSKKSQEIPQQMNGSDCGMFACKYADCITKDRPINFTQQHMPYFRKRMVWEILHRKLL
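material = recombinant human SENP1 catalytic domain, His6-tagged | quantity = 20 pM enzyme | reagent = 25 nM SUMO1 FRET substrate | compound dosing = 10 µM single point, 0.5% DMSO | timing = 50 min enzyme reaction, room temperature, light-protected | detection = FRET, CFP and YFP emission | control set = no-enzyme low, enzyme-DMSO high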
SENP8 block-1 – blocks human SENP8 cleavage of Nedd8 substrate; 360,000 tested, 0.64% active; Q96LD8; inhibition, % at 20 µM; recombinant SENP8, Nedd8 substrate fluorescence; in the data active = inhibition mostly above about 40%, no sharp cut-off; inactive = mostly below about 27%
SENP8 block-2 – SENP8 protease inhibition; AID 2540; purified SENP8, Z-RLRGG-aminoluciferin cleavage, luminescence; inhibition, % at 10 µM; Q96LD8; 330,000 tested, 1.2% active; in the data active = inhibition above about 50%
SENP6 block – inhibitors of human SENP6 protease. Q9GZR1. Recombinant SENP6 catalytic domain, aminoluciferin luminescence. inhibition, % at 10 µM. 330,000 tested, 1.8% active. AID 2599;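 active = inhibition above about 50% at the single tested dose, limit read from the data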;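 note: plate controls were DMSO wells with enzyme for no effect and DMSO wells lacking enzyme for full effect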
SENP8 conf – confirmation of human SENP8 protease inhibitors. shares compounds with SENP7 inh. Recombinant SENP8, Z-RLRGG-aminoluciferin luminescence, 60 min. inhibition, % at 12.5 µM. 6,200 tested, 40% active. AID 488912;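 active = mean inhibition across replicates above about 50%, limit read from the data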
SENP6 confirm – confirmation of human SENP6 protease inhibitors; shares compounds with SENP7 inh; 6,200 tested, 58% active; AID 488915; inhibition, % at 12.5 µM; recombinant SENP6, Z-RLRGG-aminoluciferin luminescence
SENP7 conf – human SENP7 inhibition, confirmed. shares compounds with SENP7 inh. recombinant SENP7, Z-RLRGG-aminoluciferin luminescence, 40 min. inhibition, % at 12.5 µM. 6,200 tested, 69% active. AID 488917
Casp3 SENP sel – caspase-3 inhibition (SENP selectivity assay). 6,200 tested, 60% active. inhibition, % at 12.5 µM. purified caspase-3, Z-DEVD-aminoluciferin luminescence, 60 min. AID 488918. shares compounds with SENP7 inh;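 active = mean inhibition above about 50%, limit read from the data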;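 note: plate controls were enzyme with DMSO for no effect and wells without caspase-3 for full effect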
Target sequence (P42574 28-227 limits assumed): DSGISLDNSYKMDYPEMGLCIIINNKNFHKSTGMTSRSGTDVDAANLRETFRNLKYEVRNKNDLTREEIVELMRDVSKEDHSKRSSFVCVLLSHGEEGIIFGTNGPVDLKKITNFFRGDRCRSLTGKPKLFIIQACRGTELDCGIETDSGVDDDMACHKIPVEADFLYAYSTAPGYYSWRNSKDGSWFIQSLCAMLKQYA
SENP luc ctr – counter-screen for SENP inhibitors: luminescence interference. 6,200 tested, 39% active. inhibition, % at 12.5 µM. Pre-incubated SENP8/Z-RLRGG-aminoluciferin, luciferase luminescence interference. shares compounds with SENP7 inh;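 active = mean inhibition above about 50% when retested at one dose, limit read from the data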;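 note: plate controls were DMSO wells with completed reaction for no effect and substrate without enzyme for full effect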
* = called active by the depositor. Sampled rows, rich in hits. Any-hit rate of the full collection: about 2.5%.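 Rule for the calls, unless noted: active = mean inhibition above about 50% in the one-dose retest (limit read from the data); inactive = the rest.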

N=c1oc2ccccc2cc1C(=O)Nc1ccc(F)cc1 was read as SENP1 inh -5 and SENP8 block-1 20.
`CC1=C(C#N)C(/C=N/OCc2ccc(F)cc2Cl)CC(=O)N1` (centres undefined) gave SENP7 inh 3, SENP1 inh -22, SENP8 block-1 -401, SENP8 block-2 4 and SENP6 block 13.
O=C(C1CCN(S(=O)(=O)c2ccccc2F)CC1)N1CCc2ccccc2C1 was read as SENP7 inh 1, SENP1 inh 0, SENP8 block-1 9, SENP8 block-2 -2 and SENP6 block 0.
Cc1ccccc1N=Cc1cccc(O)c1O was read as SENP7 inh 2, SENP1 inh 12, SENP8 block-1 24, SENP8 block-2 -5 and SENP6 block 14.
`COc1ccc(-c2noc(-c3ccc4c(c3)OCO4)n2)cc1` gave SENP7 inh 73*, SENP1 inh -3, SENP8 block-1 -24, SENP8 block-2 6, SENP6 block -50, SENP8 conf 38, SENP6 confirm 33, SENP7 conf 47, Casp3 SENP sel 61* and SENP luc ctr 22.
For CC1=NN(c2ccc(C(=O)O)cc2)C(=O)/C1=C/c1ccc(-c2ccccc2F)o1 the results were SENP7 inh 18, SENP1 inh 1, SENP8 block-1 26, SENP8 block-2 4 and SENP6 block 5.
`Cc1cccc(OCC(=O)Nc2nccs2)c1C` gave SENP7 inh 96*, SENP1 inh -3, SENP8 block-1 1, SENP8 block-2 90*, SENP6 block 95*, SENP8 conf 89*, SENP6 confirm 92*, SENP7 conf 100*, Casp3 SENP sel 94* and SENP luc ctr 87*.
CC1=C(C(=O)N2CCOCC2)CC(CC(=O)NC(c2ccccc2)c2ccccc2)C(=O)N1Cc1ccc(F)cc1 (centres undefined) was read as SENP1 inh 1 and SENP8 block-1 14.
`Cc1ccc(-c2nc(N=Nc3ccc(O)cc3)n[nH]2)cc1` gave SENP7 inh 1, SENP1 inh -1, SENP8 block-1 25, SENP8 block-2 3 and SENP6 block 11.
`O=C(/C=C/c1ccco1)Nc1ccc(N2CCCC2)cc1` gave SENP7 inh 68*, SENP1 inh -4, SENP8 block-1 28, SENP8 block-2 43, SENP6 block 63*, SENP8 conf 39, SENP6 confirm 32, SENP7 conf 57*, Casp3 SENP sel 21 and SENP luc ctr 27.
Screening C=CCOc1ccc(/C=C/C(=O)OCC(=O)N2CCC(c3ccccc3)=N2)cc1 returned SENP7 inh 8, SENP1 inh -2, SENP8 block-1 5, SENP8 block-2 9 and SENP6 block -5.
`CCCCN(C(=O)COC(=O)COc1c(C)cc(C)cc1C)c1c(N)n(CCC)c(=O)[nH]c1=O` gave SENP7 inh -7, SENP1 inh -1, SENP8 block-1 -1, SENP8 block-2 -1 and SENP6 block -13.
Cn1c(/C(C#N)=C(\O)c2ccc(Cl)s2)nc2ccccc21 was read as SENP7 inh 11, SENP1 inh -55, SENP8 block-1 0, SENP8 block-2 -11 and SENP6 block -24.
Screening CCc1ccc(C(=O)/C=C2\Sc3ccccc3NC2=O)cc1 returned SENP7 inh 2, SENP1 inh 3, SENP8 block-1 15, SENP8 block-2 32, SENP6 block 70*, SENP8 conf 69*, SENP6 confirm 68*, SENP7 conf 88*, Casp3 SENP sel 61* and SENP luc ctr 14.
For Cc1ccc(-c2nc(-c3nccc4ccccc34)oc2-c2ccccc2)cc1 the results were SENP7 inh 81*, SENP1 inh -136, SENP8 block-1 -309, SENP8 block-2 48, SENP6 block 69*, SENP8 conf 48, SENP6 confirm 50*, SENP7 conf 84*, Casp3 SENP sel 84* and SENP luc ctr 72*.
For Nc1nc(N)c2cc(S(=O)(=O)c3ccc4ccccc4c3)ccc2n1 the results were SENP1 inh -1 and SENP8 block-1 -451.
For Cn1nc(C(C)(C)C)cc1C(=O)N1CCCCC1c1cc(C(=O)Nc2ccc3c(c2)OCO3)no1 (centres undefined) the results were SENP1 inh 1 and SENP8 block-1 20.
`Cc1ccc(CNC(=O)c2ccc3c(=O)n(CC4CCCO4)c(=S)[nH]c3c2)cc1` (centres undefined) gave SENP7 inh 14, SENP1 inh 0, SENP8 block-1 9, SENP8 block-2 -2 and SENP6 block -15.
Cc1cccc(NC(=O)/C(C#N)=C/c2ccccc2O)n1 was read as SENP7 inh -5, SENP1 inh -83, SENP8 block-1 -84, SENP8 block-2 25 and SENP6 block 25.
For O=C(Nc1nc(-c2ccc3c(c2)OCCO3)cs1)c1ccco1 the results were SENP7 inh 89*, SENP1 inh -1, SENP8 block-1 -51, SENP8 block-2 83*, SENP6 block 86*, SENP8 conf 86*, SENP6 confirm 86*, SENP7 conf 97*, Casp3 SENP sel 75* and SENP luc ctr 90*.
Screening O=C(c1cc2ccccc2o1)c1cccs1 returned SENP7 inh 72*, SENP1 inh 0, SENP8 block-1 2, SENP8 block-2 51*, SENP6 block 11, SENP8 conf 50, SENP6 confirm 75*, SENP7 conf 93*, Casp3 SENP sel 68* and SENP luc ctr 58*.
`O=C(Nc1ccc2c(c1)OCCO2)c1ccccn1` gave SENP7 inh 89*, SENP1 inh -1, SENP8 block-1 2, SENP8 block-2 82*, SENP6 block 89*, SENP8 conf 89*, SENP6 confirm 89*, SENP7 conf 100*, Casp3 SENP sel 97* and SENP luc ctr 92*.
For Cc1cc(C)cc(NC(=O)N2CCc3ccccc3C2)c1 the results were SENP7 inh 43, SENP1 inh 1, SENP8 block-1 5, SENP8 block-2 24, SENP6 block 55*, SENP8 conf 43, SENP6 confirm 37, SENP7 conf 69*, Casp3 SENP sel 50* and SENP luc ctr 51*.
Screening O=C(c1ccc(O)cc1)c1ccc(O)cc1O returned SENP7 inh -2, SENP1 inh -2, SENP8 block-1 16, SENP8 block-2 3 and SENP6 block -6.
